Calls of active or inactive are those of the source. The rule behind the calls is not given here.
Experiments:
PC-9 [1] = conditions: Homo sapiens, dose 75.0 mg/kg, route po, time 15.0 day
A-431 = assay: Anticancer activity against human A-431 cells assessed as reduction in cell viability at IC50 concentration incubated for 72 hrs by CellTiter-Glo assay; type: functional, cell-based
Summary of the method: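 Three-day CellTiter-Glo viability assay. Cells exposed to compound across a 10-dose range of 0.3 nM to 10 µM for 72 h. IC50 from nonlinear sigmoidal dose-response fit.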

[2] = test system: Epidermal growth factor receptor (Homo sapiens), P00533 [UNDEFINED MUTATION]; conditions: PC-9, dose 500.0 nM, time 48.0 hrs
Epidermal growth factor receptor (Homo sapiens), P00533 [UNDEFINED MUTATION], sequence (P00533 whole entry, looked up, stated change not applied): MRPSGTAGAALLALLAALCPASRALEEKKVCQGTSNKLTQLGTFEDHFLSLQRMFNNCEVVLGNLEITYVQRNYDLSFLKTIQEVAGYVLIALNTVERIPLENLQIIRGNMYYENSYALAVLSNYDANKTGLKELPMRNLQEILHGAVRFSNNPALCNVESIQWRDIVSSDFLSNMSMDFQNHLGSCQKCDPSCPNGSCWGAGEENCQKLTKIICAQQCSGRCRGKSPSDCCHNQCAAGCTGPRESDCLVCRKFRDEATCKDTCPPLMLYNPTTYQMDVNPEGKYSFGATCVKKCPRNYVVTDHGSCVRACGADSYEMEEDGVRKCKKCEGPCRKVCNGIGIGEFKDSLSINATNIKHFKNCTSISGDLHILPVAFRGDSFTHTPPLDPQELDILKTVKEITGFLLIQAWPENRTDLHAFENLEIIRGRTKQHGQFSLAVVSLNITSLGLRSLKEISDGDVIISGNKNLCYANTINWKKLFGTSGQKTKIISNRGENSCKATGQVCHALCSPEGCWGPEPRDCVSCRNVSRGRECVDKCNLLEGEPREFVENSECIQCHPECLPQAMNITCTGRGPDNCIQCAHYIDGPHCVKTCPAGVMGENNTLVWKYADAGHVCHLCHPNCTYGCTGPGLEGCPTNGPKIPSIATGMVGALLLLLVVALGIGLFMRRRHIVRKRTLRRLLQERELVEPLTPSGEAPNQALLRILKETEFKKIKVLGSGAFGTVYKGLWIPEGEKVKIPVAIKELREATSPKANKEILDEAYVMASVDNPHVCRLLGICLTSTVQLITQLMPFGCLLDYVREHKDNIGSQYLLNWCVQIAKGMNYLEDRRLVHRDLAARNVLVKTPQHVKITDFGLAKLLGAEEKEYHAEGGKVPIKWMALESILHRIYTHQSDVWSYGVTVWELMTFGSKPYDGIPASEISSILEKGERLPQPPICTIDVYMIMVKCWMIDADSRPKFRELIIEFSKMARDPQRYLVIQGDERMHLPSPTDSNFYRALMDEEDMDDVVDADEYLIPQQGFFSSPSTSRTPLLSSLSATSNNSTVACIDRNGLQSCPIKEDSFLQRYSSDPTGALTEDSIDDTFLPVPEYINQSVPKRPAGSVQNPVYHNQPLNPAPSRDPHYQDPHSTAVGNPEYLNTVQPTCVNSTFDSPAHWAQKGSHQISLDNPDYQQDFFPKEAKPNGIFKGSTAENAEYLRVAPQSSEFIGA

[3] = test system: Epidermal growth factor receptor (Homo sapiens), P00533 [UNDEFINED MUTATION]; conditions: PC-9, dose 10-1000 nM
BaF3 [4] = conditions: Mus musculus, dose 10-1000 nM, time 6.0 hrs
BaF3 [5] = assay: Inhibition of EGFR-C797S/T790M/del19 mutant in mouse BaF3 cells assessed as reduction in EGFR phosphorylation incubated for 6 hrs by Western blotting analysis; type: cell-based
BaF3 [6] = type: cell-based; conditions: Mus musculus, dose 10-1000 nM, time 6.0 hrs
BaF3 [7] = conditions: Mus musculus, dose 10-1000 nM, time 6.0 hrs; remark: listed apart in the source
BaF3 [8] = conditions: Mus musculus, dose 30-1000 nM, time 6.0 hrs
BaF3 [9] = assay: Inhibition of EGFR-C797S/T790M/del19 mutant in mouse BaF3 cells assessed as reduction in Akt phosphorylation incubated for 6 hrs by Western blotting analysis; type: cell-based
BaF3 [10] = assay: Inhibition of EGFR-C797S/T790M/L858R mutant in mouse BaF3 cells assessed as inhibition of S6 phosphorylation at 10 to 1000 nM incubated for 6 hrs by Western blotting analysis; type: cell-based; conditions: dose 10-1000 nM
Summary of the method: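 Ba/F3 cells expressing EGFR-L858R-series mutants treated with inhibitors for 6 h. SDS lysates quantified by BCA, run on SDS-PAGE and blotted to PVDF. Probed for phospho-EGFR (Tyr1068), total EGFR and downstream phospho-proteins.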

BaF3 [11] = type: cell-based; conditions: Mus musculus, dose 10-1000 nM, time 6.0 hrs; remark: listed apart in the source
BaF3 [12] = assay: Inhibition of EGFR-T790M/del19 mutant in mouse BaF3 cells assessed as inhibition of S6 phosphorylation at 10 to 1000 nM incubated for 6 hrs by Western blotting analysis; type: cell-based; conditions: dose 10-1000 nM
Summary of the method: (§1)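 Ba/F3 cells carrying the stated EGFR mutant were made IL-3-independent after 1 week of 7 µM blasticidin selection. They were grown in low-glucose DMEM with 10% FBS and exposed to inhibitor for 6 h. Cells were washed in cold PBS, lysed in SDS buffer (100 mM Tris, 1% SDS, 10% glycerol) and boiled 5 min. Protein was measured by BCA, run on SDS-PAGE, transferred to PVDF, blocked in 5% BSA or milk/TBS-T, and immunoblotted.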

[13] = test system: Epidermal growth factor receptor (Homo sapiens), P00533 [UNDEFINED MUTATION]; conditions: MGH121, dose 500.0 nM, time 48.0 hrs
BaF3 [14] = type: cell-based; conditions: Mus musculus, dose 10-1000 nM, time 6.0 hrs; remark: listed apart in the source
PC-9 [15] = assay: Anti-tumor activity against EGFR T790M/del19 mutant expressing gefitinib-resistant human PC-9 cells xenografted in Balb-c nu/nu mouse assessed as growth inhibition at 75 mg/kg, po administered for 42 days; type: functional, organism-based; conditions: time 42.0 day
PC-9 [16] = assay: Anti-tumor activity against human PC-9 cells expressing EGFR-C797S/T790M/del19 mutant xenografted in Balb-c nu/nu mouse assessed as prolonged survival at 75 mg/kg, po administered for 60 days and measured twice weekly in presence of cetuximab; type: functional, organism-based; conditions: time 60.0 day
Summary of the method: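 PC9 EGFR-C797S/T790M/del19 xenografts in Balb-c nu/nu mice, randomized at ~200 mm³. […] Tumour volume 0.5×length×width² and body weight measured twice weekly. Survival shown by Kaplan-Meier curve. N = 6. Mann-Whitney U test on tumour volume at day 23.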

PC-9 [17] = assay: Anti-tumor activity against EGFR T790M/del19 mutant expressing gefitinib-resistant human PC-9 cells xenografted in Balb-c nu/nu mouse assessed as growth inhibition at 75 mg/kg, po administered for 42 days and measured for 3 times per week in presence of cetuximab; type: functional, organism-based; conditions: time 42.0 day
BaF3 [18] = conditions: Mus musculus, dose 10-1000 nM
BaF3 [19] = conditions: Mus musculus, dose 10-1000 nM, time 6.0 hrs; remark: listed apart in the source
[20] = test system: Epidermal growth factor receptor (Homo sapiens), P00533 [UNDEFINED MUTATION]; conditions: PC-9, dose 500.0 nM, time 48.0 hrs; remark: listed apart in the source
BaF3 [21] = assay: Inhibition of EGFR-T790M/del19 mutant in mouse BaF3 cells assessed as inhibition of Akt phosphorylation at 10 to 1000 nM incubated for 6 hrs by Western blotting analysis; type: cell-based; conditions: dose 10-1000 nM
Summary of the method: as §1

MGH121 = assay: Anti-tumor activity against human MGH121 cells expressing EGFR-C797S/T790M/del19 mutant xenografted in SCID-beige mouse assessed as tumor shrinkage at 75 mg/kg, po administered for 40 days and measured twice weekly in presence of cetuximab; type: functional, organism-based; conditions: time 40.0 day
Summary of the method: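 MGH121-res2 cells (EGFR-C797S/T790M/del19) implanted s.c. in SCID-beige mice. Randomized at mean tumour ~200 mm³. […] Tumour volume 0.5×length×width² and body weight measured twice weekly. N = 6, mean ± s.d. Mann-Whitney U test on day 42.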

PC-9 [22] = assay: Inhibition of EGFR T790M/del19 mutant in human PC-9 cells assessed as reduction in EGFR phosphorylation at 10 to 1000 nM by Western blotting analysis; type: cell-based; conditions: dose 10-1000 nM
[23] = test system: Epidermal growth factor receptor (Homo sapiens), P00533 [UNDEFINED MUTATION]; conditions: PC-9, dose 10-1000 nM; remark: listed apart in the source
PC-9 [24] = conditions: Homo sapiens, dose 75.0 mg/kg, route po, time 60.0 day
BaF3 [25] = assay: Inhibition of EGFR-del19 mutant in mouse BaF3 cells assessed as inhibition of S6 phosphorylation at 10 to 1000 nM incubated for 6 hrs by Western blotting analysis; type: cell-based; conditions: dose 10-1000 nM
Summary of the method: as §1

[26] = test system: Epidermal growth factor receptor (Homo sapiens), P00533 [UNDEFINED MUTATION]; conditions: PC-9, dose 10-1000 nM; remark: listed apart in the source
BaF3 [27] = conditions: Mus musculus, dose 30-1000 nM, time 6.0 hrs; remark: listed apart in the source
[28] = test system: Epidermal growth factor receptor (Homo sapiens), P00533 [UNDEFINED MUTATION]; conditions: PC-9, dose 500.0 nM, time 48.0 hrs; remark: listed apart in the source
PC-9 [29] = assay: Inhibition of EGFR T790M/del19 mutant in human PC-9 cells assessed as reduction in S6 phosphorylation at 10 to 1000 nM by Western blotting analysis; type: cell-based; conditions: dose 10-1000 nM
[30] = test system: Epidermal growth factor receptor (Homo sapiens), P00533 [UNDEFINED MUTATION]; conditions: PC-9, dose 10-1000 nM; remark: listed apart in the source

- inhibition [2]: inactive
- inhibition [3]: Active
- inhibition [13]: Active
- inhibition [20]: Active
- inhibition [23]: Active
- inhibition [26]: Active
- inhibition [28]: Active
- inhibition [30]: Active
Structure (SMILES): COc1cc(N2CCC(N3CCN(C)CC3)CC2)ccc1Nc1ncc(Cl)c(Nc2ccccc2P(C)(C)=O)n1 [BRIGATINIB]
- inhibition (PC-9 [1]): Active
- Activity (A-431): Active
- inhibition (BaF3 [4]): Active
- inhibition (BaF3 [5]): Dose-Dependent Effect
- inhibition (BaF3 [6]): Active
- inhibition (BaF3 [7]): Active
- inhibition (BaF3 [8]): Active
- inhibition (BaF3 [9]): Dose-Dependent Effect
- inhibition (BaF3 [10]): Active
- inhibition (BaF3 [11]): Active
- inhibition (BaF3 [12]): Active
- inhibition (BaF3 [14]): Active
- Activity (PC-9 [15]): Active
- Activity (PC-9 [16]): Active
- Activity (PC-9 [17]): Active
- inhibition (BaF3 [18]): Dose-Dependent Effect
- inhibition (BaF3 [19]): Active
- inhibition (BaF3 [21]): Active
- Activity (MGH121): Active
- inhibition (PC-9 [22]): Active
- inhibition (PC-9 [24]): Active
- inhibition (BaF3 [25]): Active
- inhibition (BaF3 [27]): Active
- inhibition (PC-9 [29]): Active
